In ChEMBL document CHEMBL1154293, “Sesquiterpenoids and benzofuranoids from the marine-derived fungus Aspergillus ustus 094102” (J Nat Prod, 2009):

Columns and labels:
[1] = test system: A549; assay: Cytotoxicity against human A549 cells after 24 hrs by SRB assay; assay type: functional, cell-based; conditions: A549, 24 h
[2] = test system: HL-60; assay: Cytotoxicity against human HL60 cells after 72 hrs by MTT assay; assay type: functional, cell-based; conditions: HL-60, 72 h
Summary of the method: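 HL-60 human tumor cells were plated 24 h ahead, then given various compound concentrations continuously for 72 h. Proliferation inhibition was measured by MTT tetrazolium reduction, and IC50 was derived from the inhibition rates. Etoposide (VP-16) was the positive control.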

[3] = test system: A549; assay: Cytotoxicity against human A549 cells after 72 hrs by SRB assay; conditions: A549, 72 h

## CC(C)(O)C1Cc2ccc(/C=C\CO)c(CO)c2O1 (stereo unspecified)
[1]
  IC50: > 100 µM
[2]
  IC50: > 100 µM

## CC1=CC(=O)[C@H]2C(C)(C)[C@@H](O)CC[C@]2(C)[C@@]1(O)CO [USTUSOL A]
[3]
  IC50: > 100 µM
[2]
  IC50: > 100 µM

## CC1=CC(=O)[C@H]2C(C)(C)C[C@@H](O)C[C@]2(C)[C@@]1(O)CO [USTUSOL B]
[3]
  IC50: > 100 µM
[2]
  IC50: > 100 µM

## CO[C@@H]1C=C(CO)[C@](O)(CO)[C@@]2(C)CCCC(C)(C)[C@H]12 [USTUSOL C]
[3]
  IC50: > 100 µM
[2]
  IC50: > 100 µM

## CC(O)C/C=C/C=C/C=C/C(=O)OC1C=C2COC(=O)[C@]2(O)[C@@]2(C)CCCC(C)(C)[C@H]12 (stereo partly specified) [USTUSOLATE B]
[3]
  IC50: > 100 µM
[2]
  IC50: > 100 µM

## CC(O)C/C=C/C=C/C(=O)O[C@@H]1C=C2COC(=O)[C@]2(O)[C@@]2(C)CCCC(C)(C)[C@H]12 (stereo partly specified) [USTUSOLATE C]
[3]
  IC50: 10.5 µM
[2]
  IC50: > 100 µM

## COC(/C=C/C=C/C(=O)O[C@@H]1C=C2COC(=O)[C@]2(O)[C@@]2(C)CCCC(C)(C)[C@H]12)OC [USTUSOLATE D]
[3]
  IC50: > 100 µM
[2]
  IC50: > 100 µM

## CC1(C)CCC[C@@]2(C)[C@H]1[C@H](OC(=O)/C=C/C=C/C=O)C=C1COC(=O)[C@@]12O [USTUSOLATE E]
[3]
  IC50: > 100 µM
[2]
  IC50: 9 µM

## CC(C)=C1Oc2c(ccc(CC(C)O)c2CO)C1=O (stereo unspecified) [USTUSORANE A]
[3]
  IC50: > 100 µM
[2]
  IC50: > 100 µM

## CC1=Cc2ccc3c(c2CO1)OC(=C(C)C)C3=O [USTUSORANE B]
[3]
  IC50: > 100 µM
[2]
  IC50: > 100 µM

## CO[C@H]1O[C@H](C)Cc2ccc3c(c21)OC(=C(C)C)C3=O [USTUSORANE C]
[3]
  IC50: > 100 µM
[2]
  IC50: > 100 µM

## CO[C@H]1O[C@H](C)Cc2ccc3c(c21)OC(C(C)C)C3=O (stereo partly specified) [USTUSORANE D]
[3]
  IC50: > 100 µM
[2]
  IC50: > 100 µM

## CC(O)Cc1ccc2c(c1CO)OC(C(C)(C)O)C2 (stereo unspecified) [USTUSORANE E]
[3]
  IC50: > 100 µM
[2]
  IC50: 0.13 µM
